Data as given in ChEMBL document CHEMBL2021898, “Prenylated acylphloroglucinols, chipericumins A-D, from Hypericum chinense” (J Nat Prod, 2012).

Legend:
KB = experiment: Cytotoxicity against human KB cells incubated for 48 hrs at 37 degC; format: functional, cell-based
Outline: (§1)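 Human epidermoid carcinoma KB and murine leukemia L1210 cells were cultured with test compounds at various concentrations, dissolved in 1% DMSO, in 100 μL medium at 37 °C for 48 h. IC50 was taken from a plot of log concentration against growth rate of treated cells. Paclitaxel was the positive control.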

L1210 = experiment: Cytotoxicity against mouse L1210 cells incubated for 48 hrs at 37 degC; format: functional, cell-based; settings: L1210, 48 h; outline: as §1
Escherichia coli = experiment: Antimicrobial activity against Escherichia coli by broth micro-dilution method; format: functional
Staphylococcus aureus = experiment: Antimicrobial activity against Staphylococcus aureus by broth micro-dilution method; format: functional
Bacillus subtilis = experiment: Antimicrobial activity against Bacillus subtilis by broth micro-dilution method; format: functional
Micrococcus luteus = experiment: Antimicrobial activity against Micrococcus luteus by broth micro-dilution method; format: functional
Aspergillus niger = experiment: Antimicrobial activity against Aspergillus niger by broth micro-dilution method; format: functional, organism-based
Candida albicans = experiment: Antimicrobial activity against Candida albicans by broth micro-dilution method; format: functional, organism-based
Cryptococcus neoformans = experiment: Antimicrobial activity against Cryptococcus neoformans by broth micro-dilution method; format: functional, organism-based
[1] = test system: Trichophyton mentagrophytes; experiment: Antimicrobial activity against Trichophyton mentagrophytes by broth micro-dilution method; format: functional, organism-based

Compound | IC50 (KB) | IC50 (L1210) | MIC (Escherichia coli) [µg/mL] | MIC (Staphylococcus aureus) [µg/mL] | MIC (Bacillus subtilis) [µg/mL] | MIC (Micrococcus luteus) [µg/mL] | IC50 (Aspergillus niger) [µg/mL] | IC50 (Candida albicans) [µg/mL] | IC50 (Cryptococcus neoformans) [µg/mL] | IC50 [1] [µg/mL]
CC(C)C(=O)C1=C2O[C@H](C(C)(C)O)C[C@]2(C)C(=O)[C@]2(C[C@H]3[C@@H](CC[C@@]3(C)O)[C@](C)(O)C2)C1=O (relative stereo) | > 10 µg/mL | > 10 µg/mL | > 32 | > 32 | > 32 | > 32 | > 32 | > 32 | > 32 | > 32
CC(C)=CC[C@]1(C)C(=O)[C@@]2(C[C@H]3[C@@H](CC[C@@]3(C)O)[C@](C)(O)C2)C(=O)C(C(=O)C(C)C)=C1O (relative stereo) | > 10 µg/mL | > 10 µg/mL | > 32 | > 32 | > 32 | > 32 | > 32 | > 32 | > 32 | > 32
CCC(C)C(=O)C1=C(O)[C@@](C)(CC=C(C)C)C(=O)[C@@]2(C[C@H]3[C@@H](CC[C@@]3(C)O)[C@](C)(O)C2)C1=O (relative stereo) | > 10 µg/mL | > 10 µg/mL | > 32 | > 32 | > 32 | > 32 | > 32 | > 32 | > 32 | > 32
CCC(C)C(=O)C1=C2O[C@H](C(C)(C)O)C[C@]2(C)C(=O)[C@]2(C[C@H]3[C@@H](CC[C@@]3(C)O)[C@](C)(O)C2)C1=O (some centres not stated) [CHIPERICUMIN B] | > 10 µg/mL | > 10 µg/mL | > 32 | > 32 | > 32 | > 32 | > 32 | > 32 | > 32 | > 32
CC(=O)O[C@H]1C(=O)[C@@]2(C)[C@H]([C@H](OC(=O)c3ccccc3)[C@]3(O)C[C@H](OC(=O)[C@H](O)[C@@H](NC(=O)c4ccccc4)c4ccccc4)C(C)=C1C3(C)C)[C@]1(OC(C)=O)CO[C@@H]1C[C@@H]2O [PACLITAXEL] | 4.5 nM | 120 nM | – | – | – | – | – | – | – | –
